{"source": "ChEMBL document CHEMBL2203175", "about": "“Discovery and optimization of sulfonyl acrylonitriles as selective, covalent inhibitors of protein phosphatase methylesterase-1” (J Med Chem, 2011)", "key": {"[1]": {"target": "T1, Protein phosphatase methylesterase 1 (Mus musculus) (UniProt Q8BVQ5)", "T1 sequence (whole entry)": "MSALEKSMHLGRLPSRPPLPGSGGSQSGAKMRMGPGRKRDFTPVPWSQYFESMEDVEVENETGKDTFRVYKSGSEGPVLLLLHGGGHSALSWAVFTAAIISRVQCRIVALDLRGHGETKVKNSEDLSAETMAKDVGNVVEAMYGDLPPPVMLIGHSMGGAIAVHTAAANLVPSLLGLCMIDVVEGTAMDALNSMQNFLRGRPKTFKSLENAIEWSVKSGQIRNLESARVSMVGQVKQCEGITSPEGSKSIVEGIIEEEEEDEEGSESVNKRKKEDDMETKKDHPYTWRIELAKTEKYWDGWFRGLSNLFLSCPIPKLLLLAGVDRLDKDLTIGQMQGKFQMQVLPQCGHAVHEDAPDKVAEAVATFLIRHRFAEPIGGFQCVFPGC", "assay": "Inhibition of PME1 binding to FP-rhodamine in mouse brain soluble proteome at 20 uM after 30 mins by […] activity-based protein profiling assay relative to control", "assay_type": "tissue-based"}, "[2]": {"target": "T2, Protein phosphatase methylesterase 1 (Mus musculus, UniProt Q8BVQ5)", "T2 sequence (Q8BVQ5 whole entry)": "T1 sequence (whole entry)", "assay": "Inhibition of PME1 binding to FP-rhodamine in mouse brain soluble proteome after 45 mins by gel-based competitive activity-based protein profiling assay"}, "[3]": {"target": "Prolyl endopeptidase (Mus musculus) (UniProt Q9QUR6)", "sequence (Q9QUR6 whole entry, looked up)": "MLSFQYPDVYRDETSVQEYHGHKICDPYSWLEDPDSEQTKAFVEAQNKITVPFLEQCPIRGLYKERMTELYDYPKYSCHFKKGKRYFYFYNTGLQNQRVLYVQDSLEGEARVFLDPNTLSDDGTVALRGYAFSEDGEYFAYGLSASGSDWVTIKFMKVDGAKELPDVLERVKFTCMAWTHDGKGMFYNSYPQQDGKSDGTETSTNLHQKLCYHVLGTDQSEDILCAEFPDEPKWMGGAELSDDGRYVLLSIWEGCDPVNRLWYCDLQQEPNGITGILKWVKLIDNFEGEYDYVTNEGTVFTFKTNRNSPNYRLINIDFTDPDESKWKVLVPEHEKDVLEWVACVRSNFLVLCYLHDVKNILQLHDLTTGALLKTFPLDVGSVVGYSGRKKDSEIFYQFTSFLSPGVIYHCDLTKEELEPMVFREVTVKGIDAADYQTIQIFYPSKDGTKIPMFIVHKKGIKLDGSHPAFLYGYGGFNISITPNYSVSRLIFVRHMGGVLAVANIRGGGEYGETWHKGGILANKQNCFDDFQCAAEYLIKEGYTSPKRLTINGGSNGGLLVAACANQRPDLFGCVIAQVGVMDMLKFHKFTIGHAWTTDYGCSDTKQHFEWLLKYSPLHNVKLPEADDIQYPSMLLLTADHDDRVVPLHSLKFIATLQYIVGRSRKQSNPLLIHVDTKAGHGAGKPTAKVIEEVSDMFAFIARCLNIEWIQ", "assay": "Inhibition of prolyl endopeptidase binding to FP-rhodamine in mouse brain soluble proteome at 50 uM after 30 mins by […] activity-based protein profiling assay relative to control", "assay_type": "tissue-based"}, "[4]": {"target": "T3, Protein phosphatase methylesterase 1 (Homo sapiens) (UniProt Q9Y570)", "T3 sequence (whole entry)": "T1 sequence (whole entry) with T42S, G114S, S123P, V150I, A167S, A168S, V268I, N269S", "assay": "Inhibition of PME1-based PP2A […] in human HEK293T cells at 50 uM after 3 hrs by Western blot analysis", "assay_type": "cell-based", "conditions": "HEK-293T"}, "[5]": {"target": "Acylamino-acid-releasing enzyme (Homo sapiens) (UniProt P13798)", "sequence (P13798 whole entry)": "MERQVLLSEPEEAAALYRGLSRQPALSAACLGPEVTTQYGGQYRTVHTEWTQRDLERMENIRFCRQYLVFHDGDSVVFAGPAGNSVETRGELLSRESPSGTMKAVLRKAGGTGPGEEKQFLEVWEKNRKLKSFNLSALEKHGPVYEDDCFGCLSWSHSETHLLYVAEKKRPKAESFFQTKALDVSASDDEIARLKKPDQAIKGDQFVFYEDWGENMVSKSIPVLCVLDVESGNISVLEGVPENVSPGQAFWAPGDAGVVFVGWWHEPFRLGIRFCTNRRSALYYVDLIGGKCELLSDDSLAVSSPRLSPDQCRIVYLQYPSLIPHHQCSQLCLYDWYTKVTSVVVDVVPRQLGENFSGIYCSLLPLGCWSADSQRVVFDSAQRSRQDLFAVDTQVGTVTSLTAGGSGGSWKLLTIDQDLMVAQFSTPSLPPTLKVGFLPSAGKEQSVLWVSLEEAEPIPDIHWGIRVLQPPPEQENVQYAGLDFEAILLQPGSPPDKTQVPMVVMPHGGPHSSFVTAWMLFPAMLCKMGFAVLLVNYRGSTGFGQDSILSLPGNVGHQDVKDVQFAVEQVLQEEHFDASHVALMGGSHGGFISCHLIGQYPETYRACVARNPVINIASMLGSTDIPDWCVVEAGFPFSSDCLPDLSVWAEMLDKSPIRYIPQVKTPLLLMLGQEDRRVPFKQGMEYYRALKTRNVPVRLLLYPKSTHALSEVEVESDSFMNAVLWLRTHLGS", "assay": "Inhibition of acyl peptide hydrolase binding to FP-rhodamine in human HEK293T cells at 0.5 to 50 uM after 30 mins by […] activity-based protein profiling assay", "conditions": "HEK-293T"}, "[6]": {"target": "Acylamino-acid-releasing enzyme (Mus musculus) (UniProt Q8R146)", "sequence (Q8R146 whole entry)": "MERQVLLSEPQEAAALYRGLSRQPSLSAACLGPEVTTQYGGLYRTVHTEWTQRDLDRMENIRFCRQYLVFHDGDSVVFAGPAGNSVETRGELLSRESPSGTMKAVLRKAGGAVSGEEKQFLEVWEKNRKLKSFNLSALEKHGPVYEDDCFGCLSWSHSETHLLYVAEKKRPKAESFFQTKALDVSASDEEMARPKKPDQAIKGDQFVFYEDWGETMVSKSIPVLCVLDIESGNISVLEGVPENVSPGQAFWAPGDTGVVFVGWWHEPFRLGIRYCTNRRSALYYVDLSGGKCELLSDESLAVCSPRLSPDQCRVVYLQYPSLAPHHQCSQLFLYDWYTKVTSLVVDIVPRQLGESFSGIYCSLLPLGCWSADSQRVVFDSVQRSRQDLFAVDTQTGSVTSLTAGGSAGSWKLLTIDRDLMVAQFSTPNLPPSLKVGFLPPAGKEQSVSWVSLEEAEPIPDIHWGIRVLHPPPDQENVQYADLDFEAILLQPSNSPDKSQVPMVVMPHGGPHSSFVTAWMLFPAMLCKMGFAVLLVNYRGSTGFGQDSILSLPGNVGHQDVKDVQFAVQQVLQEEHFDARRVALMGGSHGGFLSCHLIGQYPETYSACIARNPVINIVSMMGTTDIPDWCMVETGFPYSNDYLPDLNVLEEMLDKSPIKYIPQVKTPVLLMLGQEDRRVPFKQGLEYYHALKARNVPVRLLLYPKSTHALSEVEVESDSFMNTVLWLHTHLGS", "assay": "Inhibition of acyl peptide hydrolase binding to FP-rhodamine in mouse brain soluble proteome at 50 uM after 30 mins by […] activity-based protein profiling assay relative to control", "assay_type": "tissue-based"}, "[7]": {"target": "Protein phosphatase methylesterase 1 (Homo sapiens, UniProt Q9Y570)", "sequence (Q9Y570 whole entry)": "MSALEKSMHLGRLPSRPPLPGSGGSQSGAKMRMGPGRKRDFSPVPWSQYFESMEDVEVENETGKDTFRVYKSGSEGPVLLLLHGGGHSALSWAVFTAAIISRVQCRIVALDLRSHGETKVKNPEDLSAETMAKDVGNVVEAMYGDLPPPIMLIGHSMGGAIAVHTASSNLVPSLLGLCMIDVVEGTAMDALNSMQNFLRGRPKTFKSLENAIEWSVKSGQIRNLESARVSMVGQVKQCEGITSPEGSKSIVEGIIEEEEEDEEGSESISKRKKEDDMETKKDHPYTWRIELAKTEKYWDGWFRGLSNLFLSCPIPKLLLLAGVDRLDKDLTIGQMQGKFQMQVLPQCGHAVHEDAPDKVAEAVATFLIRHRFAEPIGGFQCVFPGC", "assay": "Inhibition of PME1 binding to FP-rhodamine in human MDA-MB-231 cells after 45 mins by gel-based competitive activity-based protein profiling assay"}, "[8]": {"target": "T3, Protein phosphatase methylesterase 1 (Homo sapiens)", "assay": "Inhibition of PME1 expressed in untransfected HEK293T cells assessed as reduction in demethylated PP2A level at 500 nM after 1 hr by Western blot analysis", "assay_type": "cell-based", "conditions": "HEK-293T", "procedure,_shortened": "(§1)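 HEK 293T cells, either stably overexpressing PME-1 or untransfected, treated in medium for 1 h at 37 °C. Total cell extract (2 mg/mL) run on reducing SDS-PAGE (10%) and blotted with demethylated-specific (4b7), methylated-specific (2A10) and total PP2A antibodies, imaged by infrared fluorescence. Mean ± SEM, n = 3, compared against DMSO-treated cells.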"}, "[9]": {"target": "T3, Protein phosphatase methylesterase 1 (Homo sapiens)", "assay": "Inhibition of PME1 overexpressed in HEK293T cells assessed as increase in methylated PP2A level at 20 uM after 1 hr by Western blot analysis", "assay_type": "cell-based", "conditions": "HEK-293T", "procedure,_shortened": "as §1"}, "[10]": {"target": "T3, Protein phosphatase methylesterase 1 (Homo sapiens)", "assay": "Inhibition of PME1 overexpressed in HEK293T cells assessed as reduction in demethylated PP2A level at 20 uM after 1 hr by Western blot analysis relative to control", "assay_type": "cell-based", "conditions": "HEK-293T", "procedure,_shortened": "as §1"}}, "note": "Changes are numbered by the printed parent chain. Calls of active or inactive are those of the source. The calls are words filed in the database; no cut-off is given here."}
{"smiles": "CS(=O)(=O)/C(C#N)=C/c1ccccc1", "values": [{"measurement": "inhibition", "setting": "[1]", "value": 0, "unit": "%"}]}
{"smiles": "CC(C)(C)S(=O)(=O)/C(C#N)=C/c1cccn1S(=O)(=O)c1ccccc1", "values": [{"measurement": "IC50", "setting": "[2]", "value": 6.8, "unit": "µM"}]}
{"smiles": "CS(=O)(=O)/C(C#N)=C/c1cccn1S(=O)(=O)c1c(F)c(F)c(F)c(F)c1F", "values": [{"measurement": "IC50", "setting": "[2]", "value": "> 20", "unit": "µM"}]}
{"smiles": "CS(=O)(=O)/C(C#N)=C/c1cccn1S(=O)(=O)c1ccc(C#N)cc1", "values": [{"measurement": "IC50", "setting": "[2]", "value": 4, "unit": "µM"}, {"measurement": "inhibition", "setting": "[3]", "value": "> 50", "unit": "%"}]}
{"smiles": "CS(=O)(=O)/C(=C/c1cccn1S(=O)(=O)c1ccccc1)CN", "values": [{"measurement": "inhibition", "setting": "[1]", "value": 0, "unit": "%"}]}
{"smiles": "CS(=O)(=O)/C(C#N)=C/c1ccc[nH]1", "values": [{"measurement": "inhibition", "setting": "[1]", "value": 0, "unit": "%"}]}
{"smiles": "N#CC(C#N)=Cc1cccn1S(=O)(=O)c1ccccc1", "values": [{"measurement": "inhibition", "setting": "[1]", "value": 50, "unit": "%"}]}
{"smiles": "CS(=O)(=O)/C(C#N)=C/c1cccn1S(=O)(=O)c1ccccc1", "values": [{"measurement": "inhibition", "setting": "[4]", "value": "Active"}, {"measurement": "inhibition", "setting": "[5]", "value": "Active"}, {"measurement": "inhibition", "setting": "[6]", "value": "> 50", "unit": "%"}, {"measurement": "IC50", "setting": "[7]", "value": 10.8, "unit": "µM"}, {"measurement": "inhibition", "setting": "[1]", "value": 90, "unit": "%"}]}
{"smiles": "CS(=O)(=O)/C(C#N)=C/c1cccn1S(=O)(=O)c1ccc([N+](=O)[O-])cc1", "values": [{"measurement": "IC50", "setting": "[2]", "value": 3, "unit": "µM"}]}
{"smiles": "CS(=O)(=O)C(=Cc1cccn1S(=O)(=O)c1ccccc1)S(C)(=O)=O", "values": [{"measurement": "inhibition", "setting": "[3]", "value": "> 50", "unit": "%"}, {"measurement": "inhibition", "setting": "[1]", "value": 0, "unit": "%"}]}
{"smiles": "CS(=O)(=O)/C(C#N)=C/c1cccn1S(=O)(=O)c1ccc(Cl)cc1", "values": [{"measurement": "inhibition", "setting": "[6]", "value": "> 50", "unit": "%"}]}
{"smiles": "COC(=O)N1C(=O)[C@](c2ccccc2)(C2CCCC2)N1C(=O)OC", "values": [{"measurement": "inhibition", "setting": "[8]", "value": "Active"}]}
{"smiles": "N#C/C(=C\\c1cccn1S(=O)(=O)c1cccc(C#N)c1)S(=O)(=O)c1ccc(F)cc1", "values": [{"measurement": "inhibition", "setting": "[9]", "value": "Active"}, {"measurement": "IC50", "setting": "[2]", "value": 0.64, "unit": "µM"}, {"measurement": "inhibition", "setting": "[10]", "value": 80, "unit": "%"}]}
{"smiles": "CC(C)(C)S(=O)(=O)/C(C#N)=C/c1cccn1S(=O)(=O)c1cccc(C#N)c1", "values": [{"measurement": "IC50", "setting": "[2]", "value": 3.4, "unit": "µM"}]}
{"smiles": "CS(=O)(=O)C(C#N)Cc1cccn1S(=O)(=O)c1ccccc1", "note": "(stereo unspecified)", "values": [{"measurement": "inhibition", "setting": "[1]", "value": 0, "unit": "%"}]}
{"smiles": "CS(=O)(=O)/C(C#N)=C/c1cccn1S(=O)(=O)c1cccc(C#N)c1", "values": [{"measurement": "IC50", "setting": "[2]", "value": 2.5, "unit": "µM"}]}
{"smiles": "N#C/C(=C\\c1cccn1S(=O)(=O)c1ccccc1)S(=O)(=O)c1ccccc1", "values": [{"measurement": "IC50", "setting": "[2]", "value": "> 20", "unit": "µM"}]}
{"smiles": "CS(=O)(=O)/C(C#N)=C/c1ccc([N+](=O)[O-])cc1", "values": [{"measurement": "inhibition", "setting": "[1]", "value": 0, "unit": "%"}]}
